Reference: ChEMBL document CHEMBL4814076, “Discovery of a Potent and Selective Covalent Inhibitor of Bruton's Tyrosine Kinase with Oral Anti-Inflammatory Activity” (ACS Med Chem Lett, 2021)

Experiments:
[1] = Oral bioavailability in Sprague-Dawley rat at 5 mg/kg measured upto 24 hrs by LC-MS/MS analysis; format: ADME, organism-based; details: in vivo
[2] = Clearance in Sprague-Dawley rat at 5 mg/kg, po or 1 mg/kg, iv measured upto 24 hrs by LC-MS/MS analysis; format: ADME, organism-based; details: in vivo
Method in brief: (§1)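 Rats (nonfasted; IV 1 mg/kg, PO 5 mg/kg) and dogs (fasted; IV 0.5 mg/kg, PO 2.5 mg/kg) dosed from 20% hydroxypropyl-β-cyclodextrin solution.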

[3] = Volume of distribution at steady state in Beagle dog at 2.5 mg/kg, po or 0.5 mg/kg, iv measured upto 24 hrs by LC-MS/MS analysis; format: ADME, organism-based, Canis lupus familiaris; details: in vivo, read-out: Vdss; method in brief: as §1
[4] = Cmax in Beagle dog at 2.5 mg/kg, po measured upto 24 hrs by LC-MS/MS analysis; format: ADME, organism-based, Canis lupus familiaris; parameters: route oral, dose 2.5 mg/kg, time <=24; details: in vivo; method in brief: as §1
[5] = Clearance in Beagle dog at 2.5 mg/kg, po or 0.5 mg/kg, iv measured upto 24 hrs by LC-MS/MS analysis; format: ADME, organism-based, Canis lupus familiaris; details: in vivo; method in brief: as §1
[6] = Half life in Beagle dog at 0.5 mg/kg, iv measured upto 24 hrs by LC-MS/MS analysis; format: ADME, organism-based, Canis lupus familiaris; details: in vivo; method in brief: as §1
[7] = In vivo protein occupancy at BTK in Wistar rat at 3 mg/kg, po measured after 24 hrs by ELISA relative to control; format: functional
Method in brief: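 Single oral dose of 3 mg/kg in rats. BTK occupancy compared with plasma concentration over time out to 48 h.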

[8] = Oral bioavailability in Beagle dog at 2.5 mg/kg measured upto 24 hrs by LC-MS/MS analysis; format: ADME, organism-based, Canis lupus familiaris; details: in vivo; method in brief: as §1
[9] = target: T1, Cytoplasmic tyrosine-protein kinase BMX (Homo sapiens, UniProt P51813); experiment: Inhibition of recombinant human full length BMX using poly(Glu, Tyr) 4:1 as substrate incubated for 40 mins in presence of [gamma33P]ATP by scintillation counting method
T1 sequence (P51813 whole entry): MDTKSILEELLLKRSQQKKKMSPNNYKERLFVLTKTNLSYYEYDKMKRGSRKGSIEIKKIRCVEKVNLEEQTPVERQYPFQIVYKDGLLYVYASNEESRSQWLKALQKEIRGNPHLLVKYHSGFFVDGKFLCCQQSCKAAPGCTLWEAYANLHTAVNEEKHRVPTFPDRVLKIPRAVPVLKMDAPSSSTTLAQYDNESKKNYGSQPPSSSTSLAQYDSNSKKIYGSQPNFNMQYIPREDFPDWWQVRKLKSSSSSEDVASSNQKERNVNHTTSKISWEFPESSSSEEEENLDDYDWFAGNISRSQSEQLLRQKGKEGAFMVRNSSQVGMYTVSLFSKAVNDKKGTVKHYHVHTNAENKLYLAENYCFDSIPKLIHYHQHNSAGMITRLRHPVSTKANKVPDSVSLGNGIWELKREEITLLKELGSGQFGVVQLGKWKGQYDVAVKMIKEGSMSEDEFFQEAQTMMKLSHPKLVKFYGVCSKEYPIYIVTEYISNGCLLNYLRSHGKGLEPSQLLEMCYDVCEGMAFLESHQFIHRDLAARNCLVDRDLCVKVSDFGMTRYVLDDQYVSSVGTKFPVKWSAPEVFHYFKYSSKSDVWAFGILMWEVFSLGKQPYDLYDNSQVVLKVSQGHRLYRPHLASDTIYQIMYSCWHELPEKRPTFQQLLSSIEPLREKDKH

[10] = target: T2, Tyrosine-protein kinase Tec (Homo sapiens, UniProt P42680); experiment: Inhibition of recombinant human TEC (174 to end residues) using EFPIYDFLPAKKK as substrate incubated for 40 mins in presence of [gamma33P]ATP by scintillation counting method
T2 sequence (P42680 whole entry): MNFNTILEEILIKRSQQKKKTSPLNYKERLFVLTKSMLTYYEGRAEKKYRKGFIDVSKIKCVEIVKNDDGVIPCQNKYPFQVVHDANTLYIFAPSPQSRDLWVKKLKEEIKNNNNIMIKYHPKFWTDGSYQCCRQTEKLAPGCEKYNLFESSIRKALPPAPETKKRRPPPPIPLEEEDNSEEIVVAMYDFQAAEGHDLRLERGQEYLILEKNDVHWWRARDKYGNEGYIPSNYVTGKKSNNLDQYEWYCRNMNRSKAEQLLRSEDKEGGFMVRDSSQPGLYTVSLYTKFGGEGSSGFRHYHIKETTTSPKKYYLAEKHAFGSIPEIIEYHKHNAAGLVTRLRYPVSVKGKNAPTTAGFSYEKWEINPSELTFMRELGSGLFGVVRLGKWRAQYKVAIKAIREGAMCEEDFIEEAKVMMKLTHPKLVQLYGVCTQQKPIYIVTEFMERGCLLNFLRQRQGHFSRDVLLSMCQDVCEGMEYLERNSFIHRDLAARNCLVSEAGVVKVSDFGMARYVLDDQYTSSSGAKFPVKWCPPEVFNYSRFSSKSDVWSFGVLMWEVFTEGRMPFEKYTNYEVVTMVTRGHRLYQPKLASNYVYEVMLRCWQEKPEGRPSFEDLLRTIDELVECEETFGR

[11] = target: Proto-oncogene tyrosine-protein kinase Src (Homo sapiens, UniProt P12931); experiment: Inhibition of recombinant human SRC (1 to 530 residues) using GGEEEEYFELVKKKK as substrate incubated for 40 mins in presence of [gamma33P]ATP by scintillation counting method
Chain of Proto-oncogene tyrosine-protein kinase Src (P12931 2-536 limits assumed): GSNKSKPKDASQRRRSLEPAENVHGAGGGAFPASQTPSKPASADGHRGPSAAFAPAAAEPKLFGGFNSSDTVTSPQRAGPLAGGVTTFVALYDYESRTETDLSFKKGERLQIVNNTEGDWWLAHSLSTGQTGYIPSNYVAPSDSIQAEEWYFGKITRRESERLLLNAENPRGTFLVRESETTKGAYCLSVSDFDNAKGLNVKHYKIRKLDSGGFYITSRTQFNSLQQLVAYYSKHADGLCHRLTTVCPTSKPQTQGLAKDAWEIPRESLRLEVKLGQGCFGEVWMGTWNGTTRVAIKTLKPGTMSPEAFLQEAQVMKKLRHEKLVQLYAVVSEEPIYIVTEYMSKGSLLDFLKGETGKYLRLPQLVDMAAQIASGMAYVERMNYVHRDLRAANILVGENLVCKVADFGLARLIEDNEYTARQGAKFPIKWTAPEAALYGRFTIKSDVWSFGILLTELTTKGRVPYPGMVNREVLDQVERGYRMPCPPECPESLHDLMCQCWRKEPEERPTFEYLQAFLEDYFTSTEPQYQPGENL

bioavailability [1]: 29.7%
clearance [2]: 39.6 mL/min/kg
Vd [3]: 1.1 L/kg
Cmax [4]: 1500 nM
clearance [5]: 8 mL/min/kg
half-life [6]: 114 min
bioavailability [8]: 68%
IC50 [9]: 129 nM
IC50 [10]: 409 nM
IC50 [11]: 3.49 µM
SMILES: C=CC(=O)N1CC[C@@H](NC(=O)c2sc3nccc4c3c2NC(=O)N4c2ccc(Oc3ccccc3)cc2C)C1
Activity [7]: 70%
